Assay results: ChEMBL document CHEMBL3600305, “Flemingin-Type Prenylated Chalcones from the Sarawak Rainforest Plant Desmodium congestum” (J Nat Prod, 2015)
In brackets after ≈: the same amount, converted by molar mass.

How the values were obtained:
Staphylococcus aureus [1] = test: Antibacterial activity against glycopeptide-intermediate Staphylococcus aureus NRSA-NRS 17 after 24 hrs; assay type: functional; details: NRSA-NRS 17, 24 h
In short: (§1)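 Broth microdilution in MHB. Overnight cultures at 37 °C with shaking, diluted 40-fold and grown 2−3 h to mid-log, then added at final 5 × 10^5 CFU/mL. Compounds in 2-fold series, final 0.015−32 μg/mL, in duplicate. Incubated 24 h at 37 °C. MIC read visually as lowest concentration with no visible growth. Vancomycin, daptomycin and colistin as controls.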

Staphylococcus aureus [2] = test: Antibacterial activity against methicillin-resistant Staphylococcus aureus ATCC 43300 after 24 hrs; assay type: functional; details: ATCC 43300, 24 h
In short: (§2)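 Broth microdilution in MHB. Overnight cultures grown at 37 °C with shaking, diluted 40-fold and grown 2−3 h to mid-log, then added at a final 5 × 10^5 CFU/mL. Compounds in 2-fold serial dilution, final 0.015−32 μg/mL, in duplicate. Incubated 24 h at 37 °C. MIC read visually as the lowest concentration with no visible growth. Vancomycin, daptomycin and colistin served as controls.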

Escherichia coli = test: Antibacterial activity against Escherichia coli ATCC 25922 after 24 hrs; assay type: functional; in short: as §1
Staphylococcus aureus [3] = test: Antibacterial activity against methicillin-resistant and glycopeptide-intermediate Staphylococcus aureus NRSA-NRS 1 after 24 hrs; assay type: functional; details: NRSA-NRS 1, 24 h; in short: as §2
HEK293 = test: Cytotoxicity against human HEK293 cells after 24 hrs; assay type: cell-based; details: HEK293, 24 h
In short: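 HEK293 cells seeded at 3000/well in DMEM with 10% FBS, attached 24 h at 37 °C, 5% CO2. Compounds from 1.28 mg/mL DMSO stock in 1:3 serial dilutions, final DMSO 1%, 24 h exposure. Resazurin 10 μM added for 2 h; fluorescence ex/em 560/590 nm. Four replicates; viability normalised to 1% DMSO and negative controls. Tamoxifen positive control.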

Streptococcus pneumoniae = test: Antibacterial activity against multidrug-resistant Streptococcus pneumoniae ATCC 700677 after 24 hrs; assay type: functional; details: ATCC 700677, 24 h; in short: as §2
Enterococcus faecium = test: Antibacterial activity against multidrug-resistant Enterococcus faecium ATCC 51559 expressing VanA after 24 hrs; assay type: functional; details: ATCC 51559, 24 h; in short: as §2
Enterococcus faecalis = test: Antibacterial activity against Enterococcus faecalis clinical isolate expressing VanA after 24 hrs; assay type: functional; in short: as §2

| Compound | MIC (Staphylococcus aureus [1]) [mg/L] | MIC (Staphylococcus aureus [2]) [mg/L] | MIC (Escherichia coli; ATCC 25922, 24 h) [mg/L] | MIC (Staphylococcus aureus [3]) [mg/L] | IC50 (HEK293) [µM] | MIC (Streptococcus pneumoniae) [mg/L] | MIC (Enterococcus faecium) [mg/L] | MIC (Enterococcus faecalis) [mg/L] | MIC (Escherichia coli) [mg/L] |
| --- | --- | --- | --- | --- | --- | --- | --- | --- | --- |
| COc1cc(C(=O)/C=C/c2cccc(O)c2O)c(O)c2c1OC(C)(CCC=C(C)C)C=C2 (stereo not drawn) | > 32 | 32 (≈ 73.3 µM) | > 32 | 32 (≈ 73.3 µM) | 37 | 32 (≈ 73.3 µM) | 32 (≈ 73.3 µM) | 16 (≈ 36.7 µM) | – |
| CN[C@H](CC(C)C)C(=O)N[C@H]1C(=O)N[C@@H](CC(N)=O)C(=O)N[C@H]2C(=O)N[C@H]3C(=O)N[C@H](C(=O)N[C@H](C(=O)O)c4cc(O)cc(O)c4-c4cc3ccc4O)[C@H](O)c3ccc(c(Cl)c3)Oc3cc2cc(c3O[C@@H]2O[C@H](CO)[C@@H](O)[C@H](O)[C@H]2O[C@H]2C[C@](C)(N)[C@H](O)[C@H](C)O2)Oc2ccc(cc2Cl)[C@H]1O [VANCOMYCIN] | 8 (≈ 5.52 µM) | – | – | 8 (≈ 5.52 µM) | – | 2 (≈ 1.38 µM) | > 32 | > 32 | – |
| CCCCCCCCCC(=O)N[C@@H](Cc1c[nH]c2ccccc12)C(=O)N[C@H](CC(N)=O)C(=O)N[C@@H](CC(=O)O)C(=O)N[C@@H]1C(=O)NCC(=O)N[C@@H](CCCN)C(=O)N[C@@H](CC(=O)O)C(=O)N[C@H](C)C(=O)N[C@@H](CC(=O)O)C(=O)NCC(=O)N[C@H](CO)C(=O)N[C@@H]([C@H](C)CC(=O)O)C(=O)N[C@@H](CC(=O)c2ccccc2N)C(=O)O[C@@H]1C | 8 (≈ 4.94 µM) | 1.2 (≈ 0.74 µM) | – | 16 (≈ 9.87 µM) | – | 2 (≈ 1.23 µM) | 16 (≈ 9.87 µM) | 8 (≈ 4.94 µM) | – |
| COLISTIN | – | – | – | – | – | – | – | – | 0.25 |
| COc1cc(C(=O)/C=C/c2cc(O)ccc2O)c(O)c2c1OC(C)(CCC=C(C)C)C=C2 (stereo not drawn) | > 32 | 32 (≈ 73.3 µM) | > 32 | 32 (≈ 73.3 µM) | 21 | 32 (≈ 73.3 µM) | 32 (≈ 73.3 µM) | 16 (≈ 36.7 µM) | – |
